Screens: PubChem BioAssay, several laboratories
The sample as a whole holds a higher share of hits than the screen did.
bCat KO growth: primary screen for growth suppressors in beta-catenin knockout HCT116 cells (colon tumor, human); HCT116 beta-catenin knockout viability, CellTiter-Glo, 60 h; hits give low values; viability, % at 10 µM; actives 1.5% (n = 140,000); AID 818, 2007;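 active = viability at or under a set limit, the compound median less 4 SD, cut at about 6% in these data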
H69AR inhibit: proliferation blockers of H69AR lung cancer cells, primary screen, cell-based, human, 86K library. H69AR lung tumor viability, ATP luminescence, 72 h; hits give low values. viability, % at 10 µM. actives 6% (n = 85,000). AID 598, 2007;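 active = viability at or below 40%; inactive = viability above 40%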;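 note: multidrug resistant small cell line overexpressing MRP-1 efflux transporter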
Calb biofilm kill: clotrimazole potentiators killing Candida biofilms, primary screen, with clotrimazole, Alamar Blue | C. albicans biofilm + clotrimazole | inhibition, % at 6 µM | actives 0.14% (n = 85,000);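 active = inhibition above 20%; inactive = inhibition below 20%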;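 note: preformed 24 hr biofilms exposed to compound for 48 hr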
Lung fibro prol: antiproliferative effect on LL 47 fibroblasts – human, LL 47 cells, CellTiter-Glo luminescence, primary screen | LL 47 human lung fibroblast viability, ATP luminescence; hits give low values | viability, % at 10 µM | actives 1.1% (n = 85,000);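 active = viability at or below 50% in the single dose screen; inactive = viability above 50%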;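 note: compound exposure lasted 72 h before the ATP readout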
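Test system: LL 47 human lung fibroblasts / Incubation: 72 h compound exposure at 37 °C after overnight plating / Technique: luminescent ATP detection, CellTiter-Glo / Compound dosing: 0.1% DMSO in all compound wells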
PTEN del growth: growth suppression of PTEN-null HCT116, primary screen, cell-based, CellTiter-Glo; HCT116 PTEN-null viability, 60 h; hits give low values; viability, % at 10 µM; actives 1.2% (n = 140,000);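 active = viability at or below a set limit, 4 SD under the median of all tested compounds, cut at about 3.7% in these data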;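 note: PTEN knockout HCT116 line with beta catenin targeted HCT116 as companion control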
HUVEC prolif 384: inhibitors of HUVEC proliferation, primary screen, cell-based, 384-well; CellTiter-Glo luminescence, 72 h; hits give low values; viability, % at 10 µM (by protocol); actives 1.1% (n = 86,000);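 active = viability at or below 30%; inactive = viability above 30%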
Each line names hits and unclear results; the compound was inactive in the other large screens.

COc1ccccc1/C=C1\CCCC2=C1Nc1nnnn1C2c1ccccc1OC (stereo not given)	bCat KO growth 4.0, PTEN del growth 1.7 (no result: H69AR inhibit, Calb biofilm kill, Lung fibro prol, HUVEC prolif 384)
O=C(COc1ccccc1[N+](=O)[O-])N/N=C/c1cccs1	none (no result: H69AR inhibit, Calb biofilm kill, Lung fibro prol, HUVEC prolif 384)
CC(C)OC(=O)c1ccc(NC(=O)Cn2c(-c3nonc3N)nc3ccccc32)cc1	none
Cc1cccc(-n2c(CCc3ccccc3)nnc2SCC(=O)c2ccccc2)c1	none (no result: H69AR inhibit, Calb biofilm kill, Lung fibro prol, HUVEC prolif 384)
O=C(Oc1c(Cl)cc(Cl)c2cccnc12)c1cccs1	H69AR inhibit 27
CCCCC(=O)Nc1ccc(C(=O)Nc2ccc(S(=O)(=O)Nc3ccc(C)cc3)cc2)cc1	none (no result: H69AR inhibit, Calb biofilm kill, Lung fibro prol, HUVEC prolif 384)
COc1ccc(-c2cc(C(=O)Nc3c(C)nn(Cc4ccc(Cl)cc4)c3C)no2)cc1	H69AR inhibit 16.0
Cc1csc(NC(=O)c2ccc(C)c(S(=O)(=O)N3CCCCC3)c2)n1	none
O=C(c1ccco1)N1CCN(c2ccccc2F)CC1	none
O=C(CCc1ccccc1)N1CCN(c2ccc(Cl)cc2)CC1	none
COc1cc(NC(=O)C2CCCN(S(=O)(=O)c3cccc4nsnc34)C2)cc(OC)c1 (stereo not given)	none (no result: H69AR inhibit, Calb biofilm kill, Lung fibro prol, HUVEC prolif 384)
COc1ccc(F)cc1S(=O)(=O)Nc1ccc(C)cc1	none
S=C(Nc1ccc(N2CCOCC2)cc1)Nc1ccc2nc(-c3ccco3)c(-c3ccco3)nc2c1	H69AR inhibit 32.7
CCCCn1c(SCC(=O)Nc2cc(C)on2)nc2ccccc2c1=O	none
Cc1cccc(N2C(=O)CC(Sc3nnc(C)s3)C2=O)c1 (stereo not given)	none
O=C(NC(=S)Nc1ccc(S(=O)(=O)NC2CCCCC2)cc1)c1cccs1	none (no result: H69AR inhibit, Calb biofilm kill, Lung fibro prol, HUVEC prolif 384)
OC1C2(Cc3ccccc3)CN3CCN(C2)CC1(Cc1ccccc1)C3 (stereo not given)	none
COc1ccc(C(c2c[nH]c3ccccc23)c2c[nH]c3ccccc23)cc1O	H69AR inhibit 7.2
CCOC(=O)C1=C(CSc2nc(CC)c(C)cc2C#N)OC(N)=C(C#N)C1c1ccccc1 (stereo not given)	H69AR inhibit 28
CC(=O)c1ccc(NC(=O)c2ccc3nc(-c4ccco4)c(-c4ccco4)nc3c2)cc1	H69AR inhibit 2.4
O=C(c1ccc(Cl)c(S(=O)(=O)Nc2ccc(F)cc2)c1)N1CCN(c2ccccn2)CC1	H69AR inhibit 36
COc1ccc(C(=O)Cn2c(NCCO)nc3ccccc32)cc1OC	none
CCC(=O)Oc1ccc(C/C(=N\O)c2ccc(O)cc2O)o1	H69AR inhibit 15.6
CNc1ccccc(C(=O)/C=C/c2ccccc2OC)c1=O	none (no result: H69AR inhibit, Calb biofilm kill, Lung fibro prol, HUVEC prolif 384)
Cc1ccc(CN2CCN(Cc3ccccc3C(F)(F)F)CC2)cc1	none (no result: H69AR inhibit, Calb biofilm kill, Lung fibro prol, HUVEC prolif 384)
CCOc1ccc(NC(=O)CN2CCN(C3c4ccccc4-c4ccccc43)CC2)cc1	H69AR inhibit 32
O=C(CSc1nnc(SCc2cccc3ccccc23)s1)N=Nc1c(O)[nH]c2ccccc12	bCat KO growth 4.3, PTEN del growth 1.0 (no result: H69AR inhibit, Calb biofilm kill, Lung fibro prol, HUVEC prolif 384)
Oc1ccccc1CNc1nc2ccccc2n1CCN1CCCCC1	none
COc1ccc2nc3c(cc2c1)c(NC(=O)c1cccs1)nn3CC(C)C	H69AR inhibit 35
CC(=O)OCC1O[C@@H](O[C@@H]2C[C@H]3C(C)(C)[C@H](OC(C)=O)CC[C@]3(C)[C@H]3CC[C@]45C[C@]4(CC[C@H]5[C@@H](C)C[C@@H](O)[C@H](O)C(C)(C)O)[C@@]32C)[C@H](O)[C@@H](O)[C@@H]1O (stereo not given in full)	bCat KO growth 1.1, PTEN del growth 1.0 (no result: H69AR inhibit, Calb biofilm kill, Lung fibro prol, HUVEC prolif 384)
C/C(=N/NC(=O)c1cccs1)c1ccc(NC(=O)COc2ccc(Cl)cc2Cl)cc1	bCat KO growth 4.3, PTEN del growth 2.0 (no result: H69AR inhibit, Calb biofilm kill, Lung fibro prol, HUVEC prolif 384)
CCOc1cc(S(=O)(=O)N2CCC(Cc3ccccc3)CC2)c(OCC)cc1-n1cnnn1	none
CCCC(=O)NC(c1ccc2c(c1)OCO2)c1cc(Cl)c2cccnc2c1O (stereo not given)	bCat KO growth 4.1 (no result: H69AR inhibit, Calb biofilm kill, Lung fibro prol, HUVEC prolif 384)
Cc1nc2c3c(-c4ccccc4)c(-c4ccccc4)oc3ncn2n1	none (no result: bCat KO growth, PTEN del growth)
COc1ccc2c(c1OC)C(=O)N1c3ccccc3C(=O)N(c3ccccc3F)C21 (stereo not given)	H69AR inhibit 3.7
O=C(COc1cccnc1[N+](=O)[O-])Nc1ccc2c(c1)OC(F)(F)O2	none (no result: H69AR inhibit, Calb biofilm kill, Lung fibro prol, HUVEC prolif 384)
COc1ccccc1/C=N/NC(=Nc1ccc(C)cc1)c1nc2ccccc2s1	none
Cc1nc(SCC(=O)Nc2ccccc2)c2oc3ccccc3c2n1	H69AR inhibit 12
O=C(NOC(=O)c1ccccc1Cl)c1cccs1	none
COc1cc(NC(=O)c2cccs2)c(C(=O)OCC(=O)NC(=O)NCc2ccccc2)cc1OC	H69AR inhibit 26.6
COCCNC(=S)N/N=C(\C)c1cccc([N+](=O)[O-])c1	none (no result: H69AR inhibit, Calb biofilm kill, Lung fibro prol, HUVEC prolif 384)
Cc1ccc(C(=O)c2coc3ccc(O)c(CN4CCN(C)CC4)c23)cc1	none
COc1ccc(C2CC(c3ccc(Cl)c(Cl)c3)Nc3nc(N)nn32)cc1 (stereo not given)	H69AR inhibit 34
Cc1cccc(C)c1OCc1nnc(SCC(=O)Nc2nccs2)n1-c1ccccc1	H69AR inhibit 20
COc1ccccc1N1CCN(C(=O)C2c3ccccc3Oc3ccccc32)CC1	H69AR inhibit 30
COc1ccc(-c2noc(CCC(=O)N3CCN(c4cc(C)ccc4C)CC3)n2)cc1	none
C[C@H](Nc1ncnc2sc3c(c12)CCC3)C(=O)O	none
O=C(NCCSCc1c(F)cccc1Cl)c1ccc(CN2CCOCC2)cc1	none (no result: H69AR inhibit, Calb biofilm kill, Lung fibro prol, HUVEC prolif 384)
Cc1ccc(C(=O)Nc2ncnc3sc4c(c23)CCCCC4)cc1	H69AR inhibit 31
O=C(Nc1ccccc1)c1ccc2nc(-c3ccco3)c(-c3ccco3)nc2c1	none
Cn1c(=O)c(C(=O)Nc2cccnc2)c(O)c2ccccc21	H69AR inhibit 12 (no result: bCat KO growth, PTEN del growth)
CN1C(=O)C(O)(CC(=O)c2ccc(F)cc2)c2cc(Br)ccc21 (stereo not given)	H69AR inhibit 25
CC1(C)CC(=O)C(=C2SCCCS2)C(=O)C1	none (no result: H69AR inhibit, Calb biofilm kill, Lung fibro prol, HUVEC prolif 384)
COCCn1c(SCC(=O)Nc2ccc(NC(=O)c3ccco3)c(OC)c2)nc2ccccc2c1=O	H69AR inhibit 31
Cc1cccc2nc(-c3cccc(NC(=O)c4ccc(Cl)cc4)c3)cn12	none (no result: H69AR inhibit, Calb biofilm kill, Lung fibro prol, HUVEC prolif 384)
O=C1c2[nH]nc(-c3ccccc3O)c2C(c2cccc(O)c2)N1Cc1ccco1 (stereo not given)	H69AR inhibit 38
Cc1ccc(C(=O)C[n+]2cc(-c3ccc(C)cc3)n3c2CCCCC3)cc1	bCat KO growth 3.5 (no result: H69AR inhibit, Calb biofilm kill, Lung fibro prol, HUVEC prolif 384)
O=C(NC(=S)Nc1ccc(N2CCOCC2)cc1)c1ccco1	none (no result: H69AR inhibit, Calb biofilm kill, Lung fibro prol, HUVEC prolif 384)
Cc1ccccc1NC(=O)CSC(N)=O	none
O=C(CSc1nnc(CCCO)n1-c1ccccc1)Nc1nccs1	none
Cn1c(NC(=O)c2ccccc2)cc(=O)n(C)c1=O	none
CC1(C)Nc2ccc(O)cc2-c2c1ssc2=S	HUVEC prolif 384 27
